Measurements pooled from the literature.
Protocols differ between the studies behind these lines.
Organism: Acinetobacter baumannii
Read-out: microbial growth

`N=C(N)c1ccc(OCCC(CCOc2ccc(C(=N)N)cc2)c2ccccc2)cc1` (stereo not drawn) gave an MIC of over 200 µg/mL (broth dilution; ATCC17978).
For `CN[C@H](CC(C)C)C(=O)N[C@H]1C(=O)N[C@@H](CC(N)=O)C(=O)N[C@H]2C(=O)N[C@H]3C(=O)N[C@H](C(=O)N[C@H](C(=O)O)c4cc(O)cc(O)c4-c4cc3ccc4O)[C@H](O)c3ccc(c(Cl)c3)Oc3cc2cc(c3O[C@@H]2O[C@H](CO)[C@@H](O)[C@H](O)[C@H]2O[C@H]2C[C@](C)(N)[C@H](O)[C@H](C)O2)Oc2ccc(cc2Cl)[C@H]1O`, the MIC was over 128 µM (broth dilution; BAA747).
The MIC of `O=C(O)c1ccc(-n2cc(/C=N/Nc3ccc(F)c(Cl)c3)c(-c3ccc4ccccc4c3)n2)cc1` is reported as 25 µg/mL (ATCCBAA1605).
The MIC of `C/C(O)=C1\C(=O)C(CC(C)C)N(C(=O)C=Cc2ccccc2)C1=O` (stereo not drawn) is reported as over 200 µg/mL (ATCC19606).
`CN(C)c1cc(CNCC(C)(C)C)c(O)c2c1C[C@H]1C[C@H]3[C@H](N(C)C)C(O)=C(C(N)=O)C(=O)[C@@]3(O)C(O)=C1C2=O` has an MIC of 1 µg/mL (broth dilution; ATCC19606).
With `CN[C@H](CC(C)C)C(=O)N[C@H]1C(=O)N[C@@H](CC(N)=O)C(=O)N[C@H]2C(=O)N[C@H]3C(=O)N[C@H](C(=O)N[C@H](C(=O)O)c4cc(O)cc(O)c4-c4cc3ccc4O)[C@H](O)c3ccc(c(Cl)c3)Oc3cc2cc(c3O[C@@H]2O[C@H](CO)[C@@H](O)[C@H](O)[C@H]2O[C@H]2C[C@](C)(N)[C@H](O)[C@H](C)O2)Oc2ccc(cc2Cl)[C@H]1O` the MIC was over 32 µg/mL (broth dilution; ATCC19606; 18 h).
`NC1CCCCc2c1[nH]c1cc(Cl)c(Cl)cc21` (stereo not drawn) has an MIC of 8 µg/mL (broth dilution; ATCC19606).
The MIC of `CC(C)(O/N=C(\C(=O)N[C@@H]1C(=O)N2C(C(=O)[O-])=C(C[N+]3(CCNC(=O)c4ccc(O)c(O)c4Cl)CCCC3)CS[C@H]12)c1csc(N)n1)C(=O)O` is reported as 0.2 µM (DSM30007).
`NC1CCCCc2c1[nH]c1ccc(Br)cc21` (stereo not drawn) gave an MIC of 16 µg/mL (broth dilution; ATCC19606).
The MIC of `CO[C@H]1/C=C/O[C@@]2(C)Oc3c(C)c(O)c4c(O)c(c(/C=N/N5CCN(C)CC5)c(O)c4c3C2=O)NC(=O)/C(C)=C\C=C\[C@H](C)[C@H](O)[C@@H](C)[C@@H](O)[C@@H](C)[C@H](OC(C)=O)[C@@H]1C` is reported as 4 µg/mL (NCTC13301).
`N=C(N)c1ccc(OCCCCCOc2ccc(C(=N)N)cc2)cc1` gave an MIC of over 200 µg/mL (broth dilution; ATCC17978).
For `CC1(C)S[C@@H]2[C@H](NC(=O)C(C(=O)O)c3ccccc3)C(=O)N2[C@H]1C(=O)O` (stereo partly drawn), the MIC was over 200 µM (broth dilution; clinical isolate).
`O=C(CCCCCCCC[P+](c1ccccc1)(c1ccccc1)c1ccccc1)Nc1cc(O)c(O)c(O)c1.[Br-]` gave an MIC of over 32 µg/mL (broth dilution; ATCC19606; 18 h).
`CCCCCCC/C=C/C(=O)N1C(=O)/C(=C(\O)c2ccc(O)cc2)C(=O)C1CC(C)C` (stereo not drawn) has an MIC of over 200 µg/mL (ATCC19606).
`NC[C@H]1O[C@H](O[C@H]2[C@H](O)[C@@H](O[C@H]3O[C@H](CO)[C@@H](O)[C@H](N)[C@H]3O)[C@H](N)C[C@@H]2N)[C@H](N)C[C@@H]1O` gave an MIC of 2.6 µM (broth dilution).
The MIC of `CN(C)[C@@H]1C(O)=C(C(N)=O)C(=O)[C@@]2(O)C(O)=C3C(=O)c4c(c(F)c5ccc(CNC6CC6)cc5c4O)C[C@H]3C[C@@H]12` is reported as 1 µg/mL (broth dilution; ATCC19606).
For `O=C(CCCCCCCCCC[P+](c1ccccc1)(c1ccccc1)c1ccccc1)Nc1cc(O)c(O)c(O)c1.[Br-]`, the MIC was over 32 µg/mL (broth dilution; ATCC19606; 18 h).
`N=C(N)c1cccc(OCc2ccc(COc3cccc(C(=N)N)c3)cc2)c1` has an MIC of over 200 µg/mL (broth dilution; ATCC17978).
With `CCCCCCC/C=C/C(=O)N1C(=O)/C(=C(/C)O)C(=O)C1Cc1ccc(O)cc1` (stereo not drawn) the MIC was over 200 µg/mL (ATCC19606).
`CNC(C)C1CCC(N)C(OC2C(N)CC(N)C(OC3OCC(C)(O)C(NC)C3O)C2O)O1` (stereo not drawn) gave an MIC of 0.5 to 1 µg/mL.
`CCCNc1nc(F)c2c(c1O)C(=O)C1=C(O)[C@]3(O)C(=O)C(C(N)=O)=C(O)[C@@H](N(C)C)[C@@H]3C[C@@H]1C2.Cl.Cl` has an MIC of 0.125 µg/mL (broth dilution; ATCC19606).
`O=C(CCCCCCCC[P+](c1ccccc1)(c1ccccc1)c1ccccc1)Nc1ccc(O)c(O)c1.[Br-]` gave an MIC of over 32 µg/mL (broth dilution; ATCC19606; 18 h).
For `CN(C)[C@@H]1C(O)=C(C(N)=O)C(=O)[C@@]2(O)C(O)=C3C(=O)c4c(cc5ccc(CN(C)S(C)(=O)=O)cc5c4O)C[C@H]3C[C@@H]12`, the MIC was 32 µg/mL (broth dilution; ATCC19606).
`CNC(=O)c1cc(Oc2ccc(NC(=O)Nc3ccc(Cl)c(C(F)(F)F)c3)cc2)ccn1` gave an MIC of over 100 µM (DSM30007).
`O=[N+]([O-])c1ccc(O)c2ncccc12` gave an MIC of 1.56 µM (19606).
`CN(C)c1cc(NC(=O)CNC(C)(C)C)c(O)c2c1C[C@H]1C[C@H]3[C@H](N(C)C)C(O)=C(C(N)=O)C(=O)[C@@]3(O)C(O)=C1C2=O` gave an MIC of 1.2 µg/mL (ATCC19606).
For `O=C(O)c1ccc(-n2cc(/C=N/Nc3ccc(F)cc3)c(-c3ccc(F)cc3)n2)cc1`, the MIC was 25 µg/mL (ATCCBAA1605).
The MIC of `CCCCCCC/C=C/C(=O)N1C(=O)/C(=C(\O)c2ccc(OCOCCOC)cc2)C(=O)C1CC(C)C` (stereo not drawn) is reported as 200 µg/mL (ATCC19606).
For `CO[C@@H](C(N)=O)[C@H](NC(=O)c1ccc(NC(=O)c2ccc(C#N)cc2)cc1)C(=O)Nc1ccc(C(=O)Nc2ccc(C(=O)Nc3ccc(C(=O)O)cc3)c(O)c2OC(C)C)cc1`, the MIC was 1 µg/mL (DSM30008).
The MIC of `CN(C)Cc1ccc2c(N(C)C)c3c(c(O)c2c1)C(=O)C1=C(O)[C@]2(O)C(=O)C(C(N)=O)=C(O)[C@@H](N(C)C)[C@@H]2C[C@@H]1C3` is reported as 1 µg/mL (broth dilution; ATCC19606).
`CN(C)c1ccc(O)c2c1C[C@H]1C[C@H]3[C@H](N(C)C)C(O)=C(C(N)=O)C(=O)[C@@]3(O)C(O)=C1C2=O` gave an MIC of at most 0.125 µg/mL (broth dilution; ATCC19606).
With `CN(C)[C@@H]1C(O)=C(C(N)=O)C(=O)[C@@]2(O)C(O)=C3C(=O)c4c(O)cnc(-c5ccccc5)c4C[C@H]3C[C@@H]12.Cl.Cl` the MIC was 0.125 µg/mL (broth dilution; ATCC19606).
With `CNC(C)C1CCC(N)C(OC2C(N)CC(N)C(OC3OCC(C)(O)C(NC)C3O)C2O)O1` (stereo not drawn) the MIC was 0.5 µg/mL (broth dilution; ATCC19606).
With `CN[C@@H]1[C@H](O[C@H]2[C@H](O[C@H]3[C@H](O)[C@@H](O)[C@H](N=C(N)N)[C@@H](O)[C@@H]3N=C(N)N)O[C@@H](C)[C@]2(O)C=O)O[C@@H](CO)[C@H](O)[C@H]1O` the MIC was over 2000 µg/mL (ATCC19606).
For `CCCCCCC/C=C/C(=O)N1C(=O)/C(=C(\O)C2CCNCC2)C(=O)C1CC(C)C` (stereo not drawn), the MIC was 50 µg/mL (ATCC19606).
`CC(C)CCNc1nc(Cl)c2c(c1O)C(=O)C1=C(O)[C@]3(O)C(=O)C(C(N)=O)=C(O)[C@@H](N(C)C)[C@@H]3C[C@@H]1C2.Cl.Cl.Cl` has an MIC of 4 µg/mL (broth dilution; ATCC19606).
With `O=C(O)c1ccc(-n2cc(/C=N/Nc3cccc(Br)c3)c(-c3ccc(F)cc3)n2)cc1` the MIC was 12.5 µg/mL (ATCCBAA1605).
With `Cc1nc(Cl)c2c(c1O)C(=O)C1=C(O)[C@]3(O)C(=O)C(C(N)=O)=C(O)[C@@H](N(C)C)[C@@H]3C[C@@H]1C2.Cl` the MIC was 4 µg/mL (broth dilution; ATCC19606).
For `O=C(O)c1ccc(-n2cc(/C=N/Nc3ccc(Br)cc3)c(-c3ccc4ccccc4c3)n2)cc1`, the MIC was 12.5 µg/mL (ATCCBAA1605).
